Data reported in ChEMBL document CHEMBL4346670, “Discovery of Novel Janus Kinase (JAK) and Histone Deacetylase (HDAC) Dual Inhibitors for the Treatment of Hematological Malignancies” (J Med Chem, 2019).

Columns and labels:
HEL [1] = assay: Induction of apoptosis in HEL cells assessed as late apoptotic cells at 1 uM after 24 hrs by Annexin-V/propidium iodide staining-based flow cytometric analysis (reference value: 0.023%); assay type: functional, Homo sapiens
[2] = molecular target: Hepatocyte growth factor receptor (Homo sapiens) (UniProt P08581); assay: Inhibition of recombinant human c-MET at 200 nM using Ulight-CAGAGAIETDKEYYTVKD as substrate measured after 60 mins by LANCE method relative to control
[3] = MRT (0 to t) in CD1(ICR) mouse at 1 mg/kg, ip by LC-MS/MS analysis; assay type: ADME, organism-based; settings: in vivo
[4] = molecular target: T1, Tyrosine-protein kinase JAK3 (Homo sapiens, UniProt P52333); assay: Inhibition of recombinant human JAK3 using Ulight-CAGAGAIETDKEYYTVKD as substrate measured after 60 mins by LANCE assay
T1 sequence (P52333 whole entry): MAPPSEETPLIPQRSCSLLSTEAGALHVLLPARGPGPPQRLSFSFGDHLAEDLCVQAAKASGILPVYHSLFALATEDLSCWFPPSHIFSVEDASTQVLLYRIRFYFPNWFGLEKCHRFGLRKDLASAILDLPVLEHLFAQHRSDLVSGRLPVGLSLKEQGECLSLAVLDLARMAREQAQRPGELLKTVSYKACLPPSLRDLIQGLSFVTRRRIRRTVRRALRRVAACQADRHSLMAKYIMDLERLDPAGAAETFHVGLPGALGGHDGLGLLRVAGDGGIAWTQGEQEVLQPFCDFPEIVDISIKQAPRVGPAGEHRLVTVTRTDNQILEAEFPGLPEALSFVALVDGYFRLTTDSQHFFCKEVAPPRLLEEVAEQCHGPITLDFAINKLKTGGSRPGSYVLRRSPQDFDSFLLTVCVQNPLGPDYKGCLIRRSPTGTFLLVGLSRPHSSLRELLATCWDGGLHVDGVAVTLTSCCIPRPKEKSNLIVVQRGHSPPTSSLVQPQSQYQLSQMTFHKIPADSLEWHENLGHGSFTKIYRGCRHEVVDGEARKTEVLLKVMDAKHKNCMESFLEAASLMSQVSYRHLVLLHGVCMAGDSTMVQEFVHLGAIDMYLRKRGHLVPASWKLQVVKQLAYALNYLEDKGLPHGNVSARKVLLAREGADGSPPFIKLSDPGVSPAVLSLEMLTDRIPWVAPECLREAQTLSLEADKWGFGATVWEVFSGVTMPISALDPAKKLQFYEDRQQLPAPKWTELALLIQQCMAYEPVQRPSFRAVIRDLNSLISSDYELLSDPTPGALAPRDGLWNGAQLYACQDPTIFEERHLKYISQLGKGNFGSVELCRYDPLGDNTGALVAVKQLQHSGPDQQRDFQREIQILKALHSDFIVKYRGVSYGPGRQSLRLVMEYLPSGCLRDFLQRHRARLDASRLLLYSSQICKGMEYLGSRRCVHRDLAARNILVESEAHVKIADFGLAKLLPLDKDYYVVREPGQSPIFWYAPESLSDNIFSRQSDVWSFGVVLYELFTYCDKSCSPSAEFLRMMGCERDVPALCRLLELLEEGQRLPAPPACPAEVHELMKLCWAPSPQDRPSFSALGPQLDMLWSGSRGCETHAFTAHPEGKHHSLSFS

[5] = molecular target: Tyrosine-protein kinase JAK1 (Homo sapiens, UniProt P23458); assay: Inhibition of recombinant human JAK1 using Ulight-CAGAGAIETDKEYYTVKD as substrate measured after 60 mins by LANCE assay
In short: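 Human recombinant JAK enzyme assays run by a contract lab. IC50 was taken from a non-linear curve fit, with all parameters allowed to float. Assays were run in replicate (n>2) and reported as mean ± SD.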

[6] = molecular target: Tyrosine-protein kinase JAK2 (Homo sapiens, UniProt O60674); assay: Inhibition of recombinant human JAK2 using Ulight-CAGAGAIETDKEYYTVKD as substrate measured after 60 mins by LANCE assay
K562 [7] = assay: Induction of apoptosis in human K562 cells assessed as early apoptotic cells at 1 uM after 24 hrs by Annexin-V/propidium iodide staining-based flow cytometric analysis (reference value: 7.55%); assay type: functional
HEL [8] = assay: Induction of apoptosis in HEL cells assessed as viable cells at 1 uM after 24 hrs by Annexin-V/propidium iodide staining-based flow cytometric analysis (reference value: 87.5%); assay type: functional, Homo sapiens; settings: Homo sapiens, HEL, 24 h; read-out: Activity
Jurkat = assay: Antiproliferative activity against human Jurkat cells assessed as reduction in cell viability after 48 hrs by MTT assay; assay type: functional, cell-based
[9] = molecular target: cAMP-dependent protein kinase catalytic subunit PRKX (Homo sapiens) (UniProt P51817); assay: Inhibition of recombinant human PRKX at 20 nM using Ulight-RRRSLLE as substrate measured after 30 mins by LANCE method relative to control
[10] = molecular target: Ribosomal protein S6 kinase alpha-4 (Homo sapiens) (UniProt O75676); assay: Inhibition of recombinant human MSK2 at 20 nM using biotinyl-beta […] AAAARARTSSFAEPG after 15 mins by HTRF method relative to control
HEL [11] = assay: Induction of apoptosis in HEL cells assessed as necrotic apoptotic cells at 1 uM after 24 hrs by Annexin-V/propidium iodide staining-based flow cytometric analysis (reference value: 0.011%); assay type: functional, Homo sapiens
Histone deacetylase = assay: Inhibition of HDAC in human HeLa nuclear extract using Boc-Lys(acetyl)-AMC as substrate preincubated for 5 mins followed by substrate addition and measured after 30 mins by fluorescence assay; assay type: cell-based
[12] = molecular target: Mitogen-activated protein kinase 8 (Homo sapiens) (UniProt P45983); assay: Inhibition of recombinant human JNK1 at 200 nM using Ulight-CFFKNIVTPRTPPPSQGK-amide as substrate measured after 60 mins by LANCE method relative to control
In short: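 Part of an 85-kinase selectivity panel run by a contract lab, with the test compound at 20 nM and at 200 nM. Each human recombinant kinase's phosphorylation of its peptide substrate was measured following the JAK assay method. Activity is given as percent inhibition.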

[13] = molecular target: Serine/threonine-protein kinase DCLK1 (Homo sapiens) (UniProt O15075); assay: Inhibition of recombinant human DCAMKL1 at 200 nM using CREBtide as substrate measured after 60 mins by LANCE method relative to control
In short: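 Single-concentration screen within an 85-kinase panel run by a contract lab, with each compound tested at 20 nM and 200 nM. Human recombinant enzymes were used. Activity was quantified as phosphorylation of a peptide substrate read by LANCE time-resolved detection, and inhibition was expressed relative to control, using the same format as the JAK assay.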

K562 [14] = assay: Induction of apoptosis in human K562 cells assessed as viable cells at 1 uM after 24 hrs by Annexin-V/propidium iodide staining-based flow cytometric analysis (reference value: 85.7%); assay type: functional; settings: Homo sapiens, K562, 24 h; read-out: Activity
[15] = MRT (0 to t) in CD1(ICR) mouse at 1 mg/kg, iv by LC-MS/MS analysis; assay type: ADME, organism-based; settings: in vivo

Tyrosine-protein kinase JAK2, sequence (O60674 whole entry): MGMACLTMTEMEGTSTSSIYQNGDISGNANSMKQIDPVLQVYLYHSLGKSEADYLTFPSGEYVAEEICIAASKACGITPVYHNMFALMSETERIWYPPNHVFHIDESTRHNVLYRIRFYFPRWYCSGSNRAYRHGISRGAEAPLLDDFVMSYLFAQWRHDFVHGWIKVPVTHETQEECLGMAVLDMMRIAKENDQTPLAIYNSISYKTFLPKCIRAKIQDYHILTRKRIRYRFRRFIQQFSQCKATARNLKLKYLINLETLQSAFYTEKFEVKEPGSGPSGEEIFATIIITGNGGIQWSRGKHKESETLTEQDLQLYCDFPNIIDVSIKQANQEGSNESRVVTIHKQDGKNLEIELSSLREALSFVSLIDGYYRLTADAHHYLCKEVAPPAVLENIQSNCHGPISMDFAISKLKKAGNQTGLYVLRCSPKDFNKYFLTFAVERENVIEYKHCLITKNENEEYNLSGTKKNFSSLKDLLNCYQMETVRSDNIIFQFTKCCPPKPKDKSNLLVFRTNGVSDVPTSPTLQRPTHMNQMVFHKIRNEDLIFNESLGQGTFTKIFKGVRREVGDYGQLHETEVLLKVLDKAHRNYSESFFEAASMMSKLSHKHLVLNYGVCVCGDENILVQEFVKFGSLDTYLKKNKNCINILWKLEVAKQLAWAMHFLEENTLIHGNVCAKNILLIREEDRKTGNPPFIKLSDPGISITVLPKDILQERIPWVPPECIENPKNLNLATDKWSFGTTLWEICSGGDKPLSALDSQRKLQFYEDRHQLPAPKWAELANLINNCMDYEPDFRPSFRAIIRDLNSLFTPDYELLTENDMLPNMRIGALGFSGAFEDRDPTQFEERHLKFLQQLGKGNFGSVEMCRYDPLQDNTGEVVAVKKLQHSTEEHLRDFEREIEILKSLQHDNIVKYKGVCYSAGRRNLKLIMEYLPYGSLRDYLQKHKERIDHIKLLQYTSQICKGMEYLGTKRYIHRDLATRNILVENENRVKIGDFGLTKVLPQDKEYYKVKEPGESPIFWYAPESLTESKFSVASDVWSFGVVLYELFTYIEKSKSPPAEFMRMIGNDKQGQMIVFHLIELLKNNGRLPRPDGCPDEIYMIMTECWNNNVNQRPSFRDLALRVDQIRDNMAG
Tyrosine-protein kinase JAK1, sequence (P23458 whole entry): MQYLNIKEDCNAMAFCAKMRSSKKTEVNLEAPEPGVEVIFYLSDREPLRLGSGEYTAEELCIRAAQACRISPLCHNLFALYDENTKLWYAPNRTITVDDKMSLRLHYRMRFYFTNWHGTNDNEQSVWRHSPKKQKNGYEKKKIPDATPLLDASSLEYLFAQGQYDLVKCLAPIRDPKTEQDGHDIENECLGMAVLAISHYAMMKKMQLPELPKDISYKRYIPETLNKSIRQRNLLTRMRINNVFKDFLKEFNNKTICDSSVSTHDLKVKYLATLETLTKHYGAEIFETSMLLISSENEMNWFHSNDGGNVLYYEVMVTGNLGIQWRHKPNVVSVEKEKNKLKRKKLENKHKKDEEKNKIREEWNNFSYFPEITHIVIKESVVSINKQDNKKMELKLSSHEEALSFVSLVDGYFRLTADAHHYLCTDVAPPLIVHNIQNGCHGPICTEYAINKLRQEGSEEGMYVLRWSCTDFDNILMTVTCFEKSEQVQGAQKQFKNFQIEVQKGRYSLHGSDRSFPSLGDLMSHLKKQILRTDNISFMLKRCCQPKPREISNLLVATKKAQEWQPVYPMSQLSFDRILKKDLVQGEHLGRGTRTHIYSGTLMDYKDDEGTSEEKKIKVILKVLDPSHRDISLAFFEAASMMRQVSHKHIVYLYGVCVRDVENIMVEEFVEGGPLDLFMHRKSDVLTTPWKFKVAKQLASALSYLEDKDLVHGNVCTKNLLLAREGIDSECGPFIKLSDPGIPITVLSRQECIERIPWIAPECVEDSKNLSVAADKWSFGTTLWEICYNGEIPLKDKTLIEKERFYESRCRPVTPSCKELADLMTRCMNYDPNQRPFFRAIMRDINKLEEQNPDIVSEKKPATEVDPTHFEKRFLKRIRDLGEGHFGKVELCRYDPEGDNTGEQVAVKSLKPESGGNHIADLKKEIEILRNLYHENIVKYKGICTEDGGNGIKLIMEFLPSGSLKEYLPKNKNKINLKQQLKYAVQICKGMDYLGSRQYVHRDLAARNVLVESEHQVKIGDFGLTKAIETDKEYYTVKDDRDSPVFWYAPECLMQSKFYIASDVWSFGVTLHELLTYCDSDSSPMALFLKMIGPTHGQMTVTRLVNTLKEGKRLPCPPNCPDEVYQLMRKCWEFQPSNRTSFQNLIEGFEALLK
Mitogen-activated protein kinase 8 (Homo sapiens), sequence (P45983 whole entry): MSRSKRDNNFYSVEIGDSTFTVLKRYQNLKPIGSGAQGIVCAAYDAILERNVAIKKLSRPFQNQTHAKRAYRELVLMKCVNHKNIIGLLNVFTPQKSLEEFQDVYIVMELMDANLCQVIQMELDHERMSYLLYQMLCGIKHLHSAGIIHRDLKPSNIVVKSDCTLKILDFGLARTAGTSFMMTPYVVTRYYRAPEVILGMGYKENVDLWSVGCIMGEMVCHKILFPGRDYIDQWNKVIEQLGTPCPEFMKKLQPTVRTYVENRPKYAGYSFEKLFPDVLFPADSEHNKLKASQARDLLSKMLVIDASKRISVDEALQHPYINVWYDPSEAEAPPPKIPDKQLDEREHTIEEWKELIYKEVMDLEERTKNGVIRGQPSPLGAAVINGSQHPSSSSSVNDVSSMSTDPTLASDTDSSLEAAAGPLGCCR
Hepatocyte growth factor receptor (Homo sapiens), sequence (P08581 whole entry): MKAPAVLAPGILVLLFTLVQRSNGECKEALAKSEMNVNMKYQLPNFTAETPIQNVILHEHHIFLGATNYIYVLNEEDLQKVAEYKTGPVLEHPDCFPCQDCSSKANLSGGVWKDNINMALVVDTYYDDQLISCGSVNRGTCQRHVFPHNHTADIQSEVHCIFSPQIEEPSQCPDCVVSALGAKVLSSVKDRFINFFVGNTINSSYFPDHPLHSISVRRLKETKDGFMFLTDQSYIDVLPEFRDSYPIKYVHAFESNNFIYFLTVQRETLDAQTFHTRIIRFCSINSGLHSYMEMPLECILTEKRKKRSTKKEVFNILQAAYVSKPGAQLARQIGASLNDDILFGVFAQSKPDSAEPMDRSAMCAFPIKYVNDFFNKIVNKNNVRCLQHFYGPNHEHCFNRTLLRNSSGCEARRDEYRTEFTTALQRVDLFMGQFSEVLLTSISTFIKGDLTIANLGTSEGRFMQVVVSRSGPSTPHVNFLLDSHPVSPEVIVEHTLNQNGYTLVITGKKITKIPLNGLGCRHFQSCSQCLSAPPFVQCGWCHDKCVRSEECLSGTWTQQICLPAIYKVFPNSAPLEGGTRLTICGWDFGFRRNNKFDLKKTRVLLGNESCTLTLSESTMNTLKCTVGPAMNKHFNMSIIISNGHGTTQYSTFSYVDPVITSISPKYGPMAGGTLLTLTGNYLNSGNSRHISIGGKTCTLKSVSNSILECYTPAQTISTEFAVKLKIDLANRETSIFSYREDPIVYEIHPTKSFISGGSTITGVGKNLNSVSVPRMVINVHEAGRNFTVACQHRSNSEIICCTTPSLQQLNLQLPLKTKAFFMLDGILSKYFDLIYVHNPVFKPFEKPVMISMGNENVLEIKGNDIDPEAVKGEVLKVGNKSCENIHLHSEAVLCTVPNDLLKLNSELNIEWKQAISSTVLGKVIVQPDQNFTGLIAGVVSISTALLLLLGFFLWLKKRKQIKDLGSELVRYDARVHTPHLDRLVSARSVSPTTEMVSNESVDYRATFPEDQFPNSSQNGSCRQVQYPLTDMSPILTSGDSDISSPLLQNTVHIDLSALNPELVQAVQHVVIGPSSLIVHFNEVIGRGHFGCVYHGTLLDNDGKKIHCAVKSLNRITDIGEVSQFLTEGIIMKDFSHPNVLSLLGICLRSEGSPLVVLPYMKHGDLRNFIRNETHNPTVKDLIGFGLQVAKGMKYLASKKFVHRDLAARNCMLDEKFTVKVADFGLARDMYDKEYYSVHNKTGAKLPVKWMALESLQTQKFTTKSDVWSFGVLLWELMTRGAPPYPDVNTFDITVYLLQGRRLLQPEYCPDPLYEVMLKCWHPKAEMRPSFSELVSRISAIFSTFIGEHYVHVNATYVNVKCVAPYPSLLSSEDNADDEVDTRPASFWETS
cAMP-dependent protein kinase catalytic subunit PRKX (Homo sapiens), sequence (P51817 whole entry): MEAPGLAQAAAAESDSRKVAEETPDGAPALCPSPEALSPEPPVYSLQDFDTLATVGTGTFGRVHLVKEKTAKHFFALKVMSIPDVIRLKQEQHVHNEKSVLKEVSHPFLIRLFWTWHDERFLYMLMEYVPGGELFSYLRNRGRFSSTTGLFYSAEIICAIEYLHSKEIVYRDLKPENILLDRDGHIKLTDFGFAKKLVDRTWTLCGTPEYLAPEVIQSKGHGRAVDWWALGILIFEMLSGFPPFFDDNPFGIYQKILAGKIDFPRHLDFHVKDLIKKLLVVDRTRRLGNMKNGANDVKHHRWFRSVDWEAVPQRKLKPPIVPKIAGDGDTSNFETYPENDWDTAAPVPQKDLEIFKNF

| inhibition [2] [%] | MRT last [3] [min] | IC50 [4] [nM] | IC50 [5] [nM] | IC50 [6] [nM] | IC50 (Jurkat) [nM] | inhibition [9] [%] | inhibition [10] [%] | IC50 (Histone deacetylase) [nM] | inhibition [12] [%] | inhibition [13] [%] | MRT last [15] [min] | SMILES | Activity (HEL [1]) [%] | Activity (K562 [7]) [%] | viability at 1 µM (HEL [8]) [%] | Activity (HEL [11]) [%] | viability at 1 µM (K562 [14]) [%] |
| --- | --- | --- | --- | --- | --- | --- | --- | --- | --- | --- | --- | --- | --- | --- | --- | --- | --- |
| 37 | 21.6 | 7.4 | 4.8 | 4 | 60 | -1 | -2 | 2 | 13 | 9 | 16.2 | O=C(CCCCCn1cc(Nc2ncc(Cl)c(Nc3ccc(Cl)cc3)n2)cn1)NO | 60 | 34.4 | 4.31 | 7.97 | 17.6 |
| – | – | 3.3 | 15 | 10 | 100 | – | – | 20 | – | – | – | O=C(CCCCCCn1cc(Nc2ncc(Cl)c(Nc3cccc(Cl)c3)n2)cn1)NO | 68.7 | 15.3 | 5.97 | 2.58 | 53.6 |
